Experimental data as given in ChEMBL document CHEMBL1127042, “Molecular size and flexibility as determinants of selectivity in the oxidation of N-methyl-4-phenyl-1,2,3,6-tetrahydropyridine analogs by monoamine oxidase A and B” (J Med Chem, 1993).

Tests used:
[1] = substrate: CN1CC=C(Cc2cccs2)CC1; test: (§1) Michaelis-Menten constant against MAO A.
Summary of the method: (§2)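 Human liver MAO A expressed in yeast, purified. Initial oxidation rates measured polarographically (O2 uptake) at 30 °C in sodium phosphate buffer, pH 7.2, with 0.2% (w/v) Brij-35. Enzyme was added last to start the reaction, and its amount was set so rates were read within 60-120 s. Vmax came from double-reciprocal plots. TN was Vmax divided by flavin content. Flavin content was found from the optical density change on anaerobic reduction by kynuramine.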

[2] = substrate: CN1CC=C(CCc2cccs2)CC1; test: as §1; summary of the method: as §2
[3] = substrate: NCCC(=O)c1ccccc1N; test: as §1; summary of the method: as §2
[4] = substrate: CN1CC=C(Cc2ccccc2)CC1; test: as §1; summary of the method: as §2
[5] = substrate: CN1CC=C(Cc2cccc3ccccc23)CC1; test: as §1; summary of the method: as §2
[6] = substrate: CN1CC=C(c2ccc3ccccc3c2)CC1; test: as §1; summary of the method: as §2
[7] = substrate: CN1CC=C(CCc2cccc3ccccc23)CC1; test: as §1; summary of the method: as §2
[8] = substrate: CN1CC=C(CCc2ccsc2)CC1; test: as §1; summary of the method: as §2
[9] = substrate: CN1CC=C(c2cccc3ccccc23)CC1; test: as §1; summary of the method: as §2
[10] = substrate: CN1CC=C(c2cccs2)CC1; test: as §1; summary of the method: as §2
[11] = substrate: CN1CC=C(Cc2ccsc2)CC1; test: as §1; summary of the method: as §2
[12] = substrate: CN1CC=C(c2ccsc2)CC1; test: as §1; summary of the method: as §2
[13] = substrate: CN1CC=C(Cc2ccc3ccccc3c2)CC1; test: as §1; summary of the method: as §2
[14] = substrate: NCc1ccccc1; test: as §1; summary of the method: as §2
[15] = substrate: CN1CC=C(CCc2ccc3ccccc3c2)CC1; test: as §1; summary of the method: as §2
[16] = substrate: CN1CC=C(CCc2ccccc2)CC1; test: as §1; summary of the method: as §2
[17] = substrate: CN1CC=C(Cc2cccs2)CC1; test: (§3) Michaelis-Menten constant against MAO B.; set-up: species or system Bos taurus
Summary of the method: (§4)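 Beef liver MAO B, purified. Initial oxidation rates measured polarographically at 30 °C in sodium phosphate buffer, pH 7.2, with 0.2% (w/v) Brij-35. The reaction was started by adding enzyme, dosed so rates were measurable within 60-120 s. Vmax came from double-reciprocal plots. Turnover number was Vmax per flavin content. Flavin content came from the optical density change on anaerobic reduction by benzylamine.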

[18] = substrate: CN1CC=C(CCc2cccs2)CC1; test: as §3; set-up: species or system Bos taurus; summary of the method: as §4
[19] = substrate: NCCC(=O)c1ccccc1N; test: as §3; set-up: species or system Bos taurus; summary of the method: as §4
[20] = substrate: CN1CC=C(Cc2ccccc2)CC1; test: as §3; set-up: species or system Bos taurus; summary of the method: as §4
[21] = substrate: CN1CC=C(Cc2cccc3ccccc23)CC1; test: as §3; set-up: species or system Bos taurus; summary of the method: as §4
[22] = substrate: CN1CC=C(c2ccc3ccccc3c2)CC1; test: as §3; set-up: species or system Bos taurus; summary of the method: as §4
[23] = substrate: CN1CC=C(CCc2cccc3ccccc23)CC1; test: as §3; set-up: species or system Bos taurus; summary of the method: as §4
[24] = substrate: CN1CC=C(CCc2ccsc2)CC1; test: as §3; set-up: species or system Bos taurus; summary of the method: as §4
[25] = substrate: CN1CC=C(c2cccc3ccccc23)CC1; test: as §3; set-up: species or system Bos taurus; summary of the method: as §4
[26] = substrate: CN1CC=C(c2cccs2)CC1; test: as §3; set-up: species or system Bos taurus; summary of the method: as §4
[27] = substrate: CN1CC=C(Cc2ccsc2)CC1; test: as §3; set-up: species or system Bos taurus; summary of the method: as §4
[28] = substrate: CN1CC=C(c2ccsc2)CC1; test: as §3; set-up: species or system Bos taurus; summary of the method: as §4
[29] = substrate: CN1CC=C(Cc2ccc3ccccc3c2)CC1; test: as §3; set-up: species or system Bos taurus; summary of the method: as §4
[30] = substrate: NCc1ccccc1; test: as §3; set-up: species or system Bos taurus; summary of the method: as §4
[31] = substrate: CN1CC=C(CCc2ccc3ccccc3c2)CC1; test: as §3; set-up: species or system Bos taurus; summary of the method: as §4
[32] = substrate: CN1CC=C(CCc2ccccc2)CC1; test: as §3; set-up: species or system Bos taurus; summary of the method: as §4

B1: Amine oxidase [flavin-containing] A (Homo sapiens) (protein)
chain: MENQEKASIAGHMFDVVVIGGGISGLSAAKLLTEYGVSVLVLEARDRVGGRTYTIRNEHVDYVDVGGAYVGPTQNRILRLSKELGIETYKVNVSERLVQYVKGKTYPFRGAFPPVWNPIAYLDYNNLWRTIDNMGKEIPTDAPWEAQHADKWDKMTMKELIDKICWTKTARRFAYLFVNINVTSEPHEVSALWFLWYVKQCGGTTRIFSVTNGGQERKFVGGSGQVSERIMDLLGDQVKLNHPVTHVDQSSDNIIIETLNHEHYECKYVINAIPPTLTAKIHFRPELPAERNQLIQRLPMGAVIKCMMYYKEAFWKKKDYCGCMIIEDEDAPISITLDDTKPDGSLPAIMGFILARKADRLAKLHKEIRKKKICELYAKVLGSQEALHPVHYEEKNWCEEQYSGGCYTAYFPPGIMTQYGRVIRQPVGRIFFAGTETATKWSGYMEGAVEAGERAAREVLNGLGKVTEKDIWVQEPESKDVPAVEITHTFWERNLPSVSGLLKIIGFSTSVTALGFVLYKYKLLPRS
B1 was tested, and the Km [1] was 48 µM, the Km [2] was 108 µM and the Km [3] was 170 µM. For the same protein, the Km [4] was 66 µM, the Km [5] was 167 µM and the Km [6] was 4.6 µM. The Km [7] was 76 µM, the Km [8] was 130 µM and the Km [9] was 74 µM. The Km [10] was 188 µM, the Km [11] was 136 µM and the Km [12] was 102 µM. It also gave a Km [13] of 36 µM, a Km [14] of 780 µM and a Km [15] of 43 µM. For the same protein, the Km [16] was 120 µM.

B2: Amine oxidase [flavin-containing] B (Bos taurus) (protein)
chain: MSSKCDVVVVGGGISGMAAAKLLHDSGLNVIVLEARDRVGGRTYTLRNQKVKYVDLGGSYVGPTQNHILRLSKELGLETYKVNEVERLIHHTKGKSYPFRGSFPSVWNPITYLDHNNLWRTMDDMGREIPSDAPWKAPLAEQWDLMTMKELLDKICWTESSKQLAILFVNLCVTAEIHEVSALWFLWYVKQCGGTTRIFSTSNGGQERKFVGGSGQVSERIMDLLGDRVKLERPVIHIDQTGENVLVETLNHELYEAKYVISAVPPVLGMKIHFNPPLPMMRNQLITRVPLGSVIKSIVYYKEPFWRNMDYCGSMIIEGEEAPVAYALDDTKPDGSYPAIIGFILAHKARKLARLTKEERLKKLCDLYAKVLGSQEALHPVHYEEKNWCEEQYSGGCYTSYFPPGIMTQYGRVLRQPVGRIYFAGTETATHWSGYMEGAVEAGERAAREILHAMGKIPEDEIWLPEPESVDVPAKPITTTFLQRHLPSVPGLLKLIGLTTIFSATALGFLAHKRGLLVRI
In the case of B2, the Km [17] is reported as 102 µM, the Km [18] is reported as 49 µM and the Km [19] is reported as 84 µM. The Km [20] was 154 µM, the Km [21] was 850 µM and the Km [22] was 730 µM. The Km [23] was 1280 µM, the Km [24] was 57 µM and the Km [25] was 110 µM. For the same protein, the Km [26] was 168 µM, the Km [27] was 195 µM and the Km [28] was 26 µM. The Km [29] was 840 µM, the Km [30] was 290 µM and the Km [31] was 1030 µM. The Km [32] was 54 µM.
